According to ChEMBL document CHEMBL4145682, “An Affinity-Based Probe for the Human Adenosine A2A Receptor” (J Med Chem, 2018):
Calls of active or inactive are those of the source. No cut-off for these calls is given here.

Legend:
Adenosine receptor A2a [1] = molecular target: T1, Adenosine receptor A2a (Homo sapiens, UniProt P29274); experiment: Potency shift, difference in pKi for displacement of [3H]ZM241385 human A2AR (1 to 316 residues) expressed in Pichia pastoris SMD1168 cell membranes incubated for 0.5 hrs to pKi for displacement of [3H]ZM241385 human A2AR (1 to 316 residues) expressed in Pichia pastoris SMD1168 cell membranes incubated for 3 hrs
Adenosine receptor A2a [2] = molecular target: T1, Adenosine receptor A2a; experiment: Displacement of [3H]ZM241385 human A2AR (1 to 316 residues) expressed in Pichia pastoris SMD1168 cell membranes
Adenosine receptor A2a [3] = molecular target: T1, Adenosine receptor A2a; experiment: Displacement of [3H]ZM241385 human A2AR […] expressed in […] cell membranes incubated for 0.5 hrs
Method in brief: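 HEK293 cell membranes stably expressing hA2AR, 10 μg protein per tube. Buffer 25 mM Tris-HCl pH 7.4, 5 mM MgCl2, 0.1% CHAPS. [3H]ZM241385 displaced by increasing compound concentrations at 25°C for 0.5 h (standard) or 3 h. Nonspecific binding defined with 100 µM NECA. Stopped by GF/B filtration and scintillation counting. Apparent pKi, means ± SEM of three experiments in duplicate. Shift = pKi(3h) − pKi(0.5h).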

Homo sapiens = species: Homo sapiens; experiment: Selectivity for human A2AR (1 to 316 residues) expressed in Pichia pastoris SMD1168 cell membranes over human A3AR
Adenosine receptor A2a [4] = molecular target: T1, Adenosine receptor A2a; experiment: Photoaffinity labelling of purified human A2AR (1 to 316 residues) by SDS-PAGE analaysis pretreated with 10 uM ZM241385 followed by compound addition at 1 uM by competitive labeling assay
Method in brief: (§1)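 Purified hA2AR (0.1 mg/mL) was preincubated 1 h on ice with 10 μM competitor or 1% DMSO. Then labeled with 1 μM probe for 0.5 h on ice. CuAAC with Cy3-azide followed, then SDS-PAGE in-gel fluorescence normalized to anti-His immunoblot. Three experiments; Student's t-test.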

Adenosine receptor A2a [5] = molecular target: T1, Adenosine receptor A2a; experiment: Covalent binding to human A2AR (1 to 316 residues) expressed in Pichia pastoris SMD1168 cell membranes assessed as radioligand binding level pre-incubated at 1.5 to 5 nM followed by compound wash out before [3H]ZM241385 addition (reference value: 65 +/- 2%)
Adenosine receptor A2a [6] = molecular target: T1, Adenosine receptor A2a; experiment: Photoaffinity labelling of purified human A2AR (1 to 316 residues) by SDS-PAGE analaysis pretreated with 10 uM LUF7445 followed by compound addition at 1 uM by competitive labeling assay; method in brief: as §1
Adenosine receptor A2a [7] = molecular target: T1, Adenosine receptor A2a; experiment: Photoaffinity labelling of N-terminal FLAG-tagged and C-terminal His-tagged human adenosine A2A receptor expressed in HEK293 cell membranes at 1 uM incubated for 1 hr by SDS PAGE and Western blot analysis based affinity-based protein labeling assay
Method in brief: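 Membranes (1 mg/mL in 50 mM Tris-HCl pH 7.4) came from HEK293 transiently transfected 48 h with FLAG-hA2AR-His. Incubated with probe (0.1–3 μM) or 1% DMSO for 1 h at room temperature. Click at room temperature for 1 h, with CuSO4 added last: 4.4 μM Cy3-azide, 33 mM ascorbate, 1.1 mM THPTA, 5.6 mM CuSO4. Denatured 30 min at 37°C. Read-out: in-gel fluorescence, with anti-FLAG Western blot (~50 kDa).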

Adenosine receptor A2a [8] = molecular target: T1, Adenosine receptor A2a; experiment: Photoaffinity labelling of purified human A2AR (1 to 316 residues) by Western blot analysis
Method in brief: (§2)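 His-tagged hA2AR (residues 1–316) from Pichia pastoris was purified by HisTrap, diluted to 0.1 mg/mL in 25 mM HEPES pH 7.5, 100 mM NaCl, 10 μM LMNG. Incubated with probe at a range of concentrations or 1% DMSO for 1 h on ice. CuAAC click on ice, 1 h: 5.6 mM CuSO4, 33 mM ascorbate, 1.1 mM THPTA, 4.4 μM Cy3-azide. Read-out: SDS-PAGE in-gel fluorescence of the ~47 kDa band, normalized to anti-His immunoblot. pEC50 fitted; three experiments.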

Adenosine receptor A2a [9] = molecular target: T1, Adenosine receptor A2a; experiment: Photoaffinity labelling of purified human A2AR (1 to 316 residues) by SDS-PAGE analaysis; method in brief: as §2

T1 sequence (P29274 whole entry, the tested form may be a part): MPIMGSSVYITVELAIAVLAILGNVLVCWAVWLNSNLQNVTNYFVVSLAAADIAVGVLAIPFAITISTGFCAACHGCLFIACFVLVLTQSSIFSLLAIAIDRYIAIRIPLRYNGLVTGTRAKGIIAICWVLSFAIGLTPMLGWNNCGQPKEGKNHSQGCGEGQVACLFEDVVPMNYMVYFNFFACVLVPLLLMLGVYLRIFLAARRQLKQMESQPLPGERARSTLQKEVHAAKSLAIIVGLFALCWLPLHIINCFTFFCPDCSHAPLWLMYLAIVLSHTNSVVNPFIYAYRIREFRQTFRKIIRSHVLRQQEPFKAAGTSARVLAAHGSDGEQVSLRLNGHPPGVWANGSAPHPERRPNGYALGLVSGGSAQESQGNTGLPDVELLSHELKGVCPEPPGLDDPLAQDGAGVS

| SMILES | fold change (FC) (Adenosine receptor A2a [1]) | inhibition (Adenosine receptor A2a [2]) | Ki (Adenosine receptor A2a [3]) [nM] | inhibition (Adenosine receptor A2a [3]) | Selectivity ratio (Homo sapiens) | Activity (Adenosine receptor A2a [4]) | Activity (Adenosine receptor A2a [5]) [%] | Activity (Adenosine receptor A2a [6]) | Activity (Adenosine receptor A2a [7]) | Activity (Adenosine receptor A2a [8]) | Activity (Adenosine receptor A2a [9]) | EC50 (Adenosine receptor A2a [9]) [nM] |
| --- | --- | --- | --- | --- | --- | --- | --- | --- | --- | --- | --- | --- |
| Nc1nc(NCCCCCNC(=O)c2ccc(S(=O)(=O)F)cc2)nc2nc(-c3ccco3)nn12 | 0.65 | Dose-dependent effect | 2.75 | Dose-dependent effect |  |  |  |  |  |  |  |  |
| Nc1nc(NCCCCNC(=O)c2ccc(S(=O)(=O)F)cc2)nc2nc(-c3ccco3)nn12 | 0.85 | Dose-dependent effect | 6.31 | Dose-dependent effect |  |  |  |  |  |  |  |  |
| C#CCN(CCCCCNc1nc(N)n2nc(-c3ccco3)nc2n1)C(=O)c1ccc(S(=O)(=O)F)cc1 | 0.41 | Dose-dependent effect | 3.89 |  | < 10 | inactive | 43 | inactive | Active | Active | Dose-dependent effect | 794 |
| Nc1nc(NCCCNC(=O)c2ccc(S(=O)(=O)F)cc2)nc2nc(-c3ccco3)nn12 | 0.72 |  | 5.37 |  |  |  |  |  |  |  |  |  |
